According to ChEMBL document CHEMBL1177847, “Combating oxidative stress in epilepsy: design, synthesis, quantum chemical studies and anticonvulsant evaluation of 1-(substituted benzylidene/ethylidene)-4-(naphthalen-1-yl)semicarbazides” (Eur J Med Chem, 2010):
Active and inactive are the calls of the source. The rule behind the calls is not given here.

Columns and labels:
Mus musculus [1] = assay: Anticonvulsant activity against maximal electroshock-induced seizures in ip dosed Swiss albino mouse assessed as minimum effective dose after 0.5 hrs; format: functional; settings: read-out: MED
How it was run: (§1)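 Male Swiss albino mice (18–25 g) received the compound suspended in 5% gum acacia/water, i.p. at 30, 100 and 300 mg/kg (one to four animals per dose). Maximal electroshock was applied at 0.5 and 4 h. Protection meant abolition of the hind limb tonic extensor component. The lowest dose protecting half or more of the mice was recorded.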

Mus musculus [2] = assay: Neurotoxicity in ip dosed Swiss albino mouse assessed as minimum dose required to cause impair in motor coordination after 4 hrs by rotarod test; format: toxicity, organism-based; settings: in vivo
How it was run: (§2)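 Rotarod motor-impairment test in male Swiss albino mice dosed i.p. at 30, 100 or 300 mg/kg in 5% gum acacia/water. Mice that fell off the rotating rod within 30 s during pretraining were excluded. The dose at which animals fell off was recorded at 0.5 and 4 h.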

Mus musculus [3] = assay: Anticonvulsant activity against subcutaneous pentylenetetrazole-induced seizures in ip dosed Swiss albino mouse assessed as minimum effective dose after 0.5 hrs; format: functional; settings: read-out: MED
How it was run: (§3)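 Male Swiss albino mice (18–25 g) were dosed i.p. with the compound in 5% gum acacia/water at 30, 100 or 300 mg/kg. Thirty minutes later they received PTZ 85 mg/kg (CD97) and were watched for seizures over 4 h. Readings at 0.5 and 4 h gave the lowest dose active in half or more of the animals. Myoclonic jerks were noted separately.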

Mus musculus [4] = assay: Neurotoxicity in ip dosed Swiss albino mouse assessed as minimum dose required to cause impair in motor coordination after 0.5 hrs by rotarod test; format: toxicity, organism-based; settings: in vivo; how it was run: as §2
Mus musculus [5] = assay: Anticonvulsant activity against maximal electroshock-induced seizures in Swiss albino mouse at 300 mg/kg, ip after 4 hrs; format: functional, organism-based; set-up: dose 300 mg/kg; how it was run: as §1
Mus musculus [6] = assay: Anticonvulsant activity against subcutaneous pentylenetetrazole-induced seizures in Swiss albino mouse at 300 mg/kg, ip after 4 hrs; format: functional, organism-based; set-up: dose 300 mg/kg; how it was run: as §3
Mus musculus [7] = assay: Anticonvulsant activity against maximal electroshock-induced seizures in Swiss albino mouse at 300 mg/kg, ip after 0.5 hrs; format: functional, organism-based; set-up: dose 300 mg/kg; how it was run: as §1
Mus musculus [8] = assay: Anticonvulsant activity against maximal electroshock-induced seizures in ip dosed Swiss albino mouse assessed as minimum effective dose after 4 hrs; format: functional; settings: read-out: MED; how it was run: as §1
Mus musculus [9] = assay: Toxicity in subcutaneous pentylenetetrazole-induced Swiss albino mouse assessed as death at 30 to 300 mg/kg, ip after 0.5 hrs; format: organism-based; set-up: dose 30-300 mg/kg
How it was run: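 Male Swiss albino mice (18–25 g) given compound suspended in 5% gum acacia/water, i.p. at 30, 100 or 300 mg/kg, one to four animals per dose. PTZ at 85 mg/kg was injected 30 min after compound. Animals were examined 0.5 and 4 h after administration, and death following tonic extension was noted. The maximum dose was 300 mg/kg.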

Mus musculus [10] = assay: Neurotoxicity in ip dosed Swiss albino mouse assessed as impair in motor coordination at 300 mg/kg, ip after 4 hrs by rotarod test; format: toxicity, organism-based; set-up: dose 300 mg/kg, route intraperitoneal; settings: in vivo; how it was run: as §2
Mus musculus [11] = assay: Restoration of GSH peroxidase activity in subcutaneous pentylenetetrazole treated Swiss albino mouse brain assessed per mg of protein at 100 mg/kg, ip after 4 hrs; format: functional; settings: route intraperitoneal
How it was run: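 Brain homogenate came from PTZ-treated mice 4 h after 100 mg/kg i.p. dosing, using the 10500 × g supernatant. Samples were equilibrated 5 min at 25 °C, started with H2O2, and A340 was followed for 5 min. n = 6.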

Mus musculus [12] = assay: Neurotoxicity in ip dosed Swiss albino mouse assessed as impair in motor coordination at 300 mg/kg, ip after 0.5 hrs by rotarod test; format: toxicity, organism-based; set-up: dose 300 mg/kg, route intraperitoneal; settings: in vivo; how it was run: as §2
Mus musculus [13] = assay: Reduction of lipid peroxidation in subcutaneous pentylenetetrazole treated Swiss albino mouse brain assessed reduction of malondialdehyde level per mg of protein at 100 mg/kg, ip after 4 hrs by TBARS assay; format: functional; settings: route intraperitoneal
How it was run: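 PTZ-treated mice were dosed at 100 mg/kg i.p. and decapitated 4 h after the last injection. Brains were homogenized in four volumes of ice-cold 50 mM Tris-HCl, pH 7.4, and spun at 3000 × g for 15 min. TBARS in the supernatant was read at 532 nm in the upper organic layer and expressed as nmol MDA/mg protein. n = 6, mean ± S.E.M.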

Mus musculus [14] = assay: Restoration of SOD activity in subcutaneous pentylenetetrazole treated Swiss albino mouse brain assessed per mg of protein at 100 mg/kg, ip after 4 hrs; format: functional; settings: route intraperitoneal
How it was run: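 The ethanol phase of an ethanol/chloroform (5:3) extract of brain supernatant was used, from PTZ-treated mice 4 h after 100 mg/kg i.p. Superoxide was generated by xanthine–xanthine oxidase at pH 10.2 with NBT, 20 min at 25 °C. The reaction was stopped with CuCl2 and read at 560 nm. One unit gives 50% inhibition of NBT reduction; results are expressed as U/mg protein. n = 6.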

Mus musculus [15] = assay: Restoration of GSH level in subcutaneous pentylenetetrazole treated Swiss albino mouse brain assessed per gram of tissue at 100 mg/kg, ip after 4 hrs; format: functional; settings: route intraperitoneal
How it was run: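 Brains were taken from PTZ-treated mice 4 h after 100 mg/kg i.p. dosing. Tissue was deproteinized with an equal volume of 10% TCA for 2 h at 4 °C and centrifuged at 2000 g for 15 min. The supernatant was mixed with 0.4 M Tris (pH 8.9) containing 0.02 M EDTA, and 0.01 M DTNB was added before spectrophotometric reading. n = 6.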

Mus musculus [16] = assay: Anticonvulsant activity against subcutaneous pentylenetetrazole-induced seizures in ip dosed Swiss albino mouse assessed as minimum effective dose after 4 hrs; format: functional; settings: read-out: MED; how it was run: as §3
Mus musculus [17] = assay: Anticonvulsant activity against subcutaneous pentylenetetrazole-induced seizures in Swiss albino mouse at 300 mg/kg, ip after 0.5 hrs; format: functional, organism-based; set-up: dose 300 mg/kg; how it was run: as §3
Rattus norvegicus = assay: Anticonvulsant activity against subcutaneous pentylenetetrazole-induced seizures in Wistar albino rat at 50 mg/kg, ip after 2 hrs; format: functional

| Compound | minimal effective dose (Mus musculus [1]) [mg/kg] | Activity (Mus musculus [2]) [mg/kg] | minimal effective dose (Mus musculus [3]) [mg/kg] | Activity (Mus musculus [4]) [mg/kg] | Activity (Mus musculus [5]) | Activity (Mus musculus [6]) | Activity (Mus musculus [7]) | minimal effective dose (Mus musculus [8]) [mg/kg] | Activity (Mus musculus [9]) | Activity (Mus musculus [10]) | Activity (Mus musculus [11]) [U] | Activity (Mus musculus [12]) | Activity (Mus musculus [13]) [nmol] | Activity (Mus musculus [14]) [U] | Activity (Mus musculus [15]) [µg] | minimal effective dose (Mus musculus [16]) [mg/kg] | Activity (Mus musculus [17]) | Activity (Rattus norvegicus) |
| --- | --- | --- | --- | --- | --- | --- | --- | --- | --- | --- | --- | --- | --- | --- | --- | --- | --- | --- |
| COc1cc(/C=N/NC(=O)Nc2cccc3ccccc23)ccc1O | 300 | 100 | 300 | 100 | inactive | inactive |  |  |  |  |  |  |  |  |  |  |  |  |
| C/C(=N\NC(=O)Nc1cccc2ccccc12)c1ccc(C)cc1 |  | 300 | 300 | 300 | inactive | inactive | inactive |  |  |  |  |  |  |  |  |  |  |  |
| O=C(N/N=C/c1ccc(Br)cc1)Nc1cccc2ccccc12 | 300 | 300 | 300 | 300 |  | inactive |  | 300 |  |  |  |  |  |  |  |  |  |  |
| O=C(N/N=C/c1ccccc1)Nc1cccc2ccccc12 | 300 | 100 |  | 100 | inactive | inactive |  |  | Toxic |  |  |  |  |  |  |  |  |  |
| O=C(N/N=C/c1ccc(Cl)cc1)Nc1cccc2ccccc12 |  |  | 300 | 300 |  | inactive | inactive | 300 |  | Non-toxic |  |  |  |  |  |  |  |  |
| CCCC(CCC)C(=O)O [VALPROIC ACID] |  |  | 300 |  | inactive | inactive | inactive |  |  | Non-toxic | 2.19 | Non-toxic | 1.96 | 1.82 | 22.14 |  |  |  |
| O=C(N/N=C/c1ccc(Cl)cc1Cl)Nc1cccc2ccccc12 | 100 | 300 | 300 |  |  |  |  | 100 |  |  | 1.65 | Non-toxic | 2.78 | 1.69 | 21.35 | 300 |  |  |
| C/C(=N\NC(=O)Nc1cccc2ccccc12)c1ccc(Cl)cc1 |  |  | 300 | 300 |  | inactive | inactive | 300 |  | Non-toxic |  |  |  |  |  |  |  |  |
| COc1ccc(OC)c(/C=N/NC(=O)Nc2cccc3ccccc23)c1 |  |  | 300 | 300 |  | inactive | inactive | 300 |  | Non-toxic |  |  |  |  |  |  |  |  |
| COc1ccc(/C=N/NC(=O)Nc2cccc3ccccc23)cc1 | 300 |  |  | 300 | inactive | inactive |  |  | Toxic | Non-toxic |  |  |  |  |  |  |  |  |
| C/C(=N\NC(=O)Nc1cccc2ccccc12)c1ccccc1 | 300 |  |  | 100 | inactive | inactive |  |  |  | Non-toxic |  |  |  |  |  |  | inactive |  |
| COc1ccc(/C=N/NC(=O)Nc2cccc3ccccc23)cc1OC | 100 |  | 100 |  |  |  |  | 100 |  | Non-toxic | 1.62 | Non-toxic | 2.53 | 1.45 | 18.51 | 300 |  | inactive |
| O=C(N/N=C/c1ccccc1Cl)Nc1cccc2ccccc12 |  | 300 | 300 |  | inactive | inactive | inactive |  |  |  |  | Non-toxic |  |  |  |  |  |  |
| NC(=O)N1c2ccccc2C=Cc2ccccc21 [CARBAMAZEPINE] | 30 | 300 | 100 | 100 |  |  |  | 100 |  |  |  |  |  |  |  | 300 |  |  |
| O=C1NC(=O)C(c2ccccc2)(c2ccccc2)N1 [PHENYTOIN] | 30 | 100 |  | 100 |  | inactive |  | 30 |  |  |  |  |  |  |  |  | inactive |  |
| CCC1(C)CC(=O)NC1=O (configuration not stated) [ETHOSUXIMIDE] |  |  | 300 |  | inactive | inactive | inactive |  |  | Non-toxic |  | Non-toxic |  |  |  |  |  |  |
| O=C(N/N=C/c1ccc(O)cc1)Nc1cccc2ccccc12 | 100 | 300 |  | 100 | inactive | inactive |  |  |  |  |  |  |  |  |  |  | inactive |  |
| O=C(N/N=C/c1ccccc1[N+](=O)[O-])Nc1cccc2ccccc12 |  |  | 300 | 300 |  | inactive | inactive | 300 |  | Non-toxic |  |  |  |  |  |  |  |  |
| COc1cccc(/C=N/NC(=O)Nc2cccc3ccccc23)c1 |  |  | 100 | 100 |  | inactive | inactive | 300 |  | Non-toxic |  |  |  |  |  |  |  |  |
